Data: ChEMBL document CHEMBL1240339, “Raft nanodomains contribute to Akt/PKB plasma membrane recruitment and activation” (Nat Chem Biol, 2008)
Values joined by “and” are separate entries in the source; they are usually repeats but may differ in a detail not shown here. Equal entries are not always repeated. Active and inactive are the calls of the source. No cut-off for these calls is given here.

Tests used:
Assay type in all cases: cell-based
[1] = target: T1, Squalene synthase (Mus musculus) (UniProt P53798); test: Inhibition of squalene synthase in mouse DWT6.11 cells assessed as cholesterol level at 5 uM after 14 to 18 hrs by fluorescence correlation spectroscopy relative to control; set-up: scale not given: the % may be the effect or the level left
T1 sequence (whole entry): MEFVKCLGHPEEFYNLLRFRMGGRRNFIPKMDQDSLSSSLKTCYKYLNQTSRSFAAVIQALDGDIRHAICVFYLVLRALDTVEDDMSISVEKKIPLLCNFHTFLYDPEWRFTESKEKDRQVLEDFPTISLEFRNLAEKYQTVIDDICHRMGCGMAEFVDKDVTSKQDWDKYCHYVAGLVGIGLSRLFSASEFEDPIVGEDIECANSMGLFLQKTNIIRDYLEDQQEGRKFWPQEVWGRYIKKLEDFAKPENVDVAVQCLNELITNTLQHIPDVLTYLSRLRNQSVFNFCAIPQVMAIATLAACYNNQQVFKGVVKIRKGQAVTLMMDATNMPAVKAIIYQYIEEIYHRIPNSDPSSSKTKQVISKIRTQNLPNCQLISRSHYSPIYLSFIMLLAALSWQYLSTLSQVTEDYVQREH

[2] = target: T2, Squalene synthase (Homo sapiens) (UniProt P37268); test: Inhibition of squalene synthase in human Jurkat JA16 cells assessed as cholesterol level at 5 uM after 14 to 18 hrs by fluorescence correlation spectroscopy relative to control; set-up: scale not given: the % may be the effect or the level left
T2 sequence (whole entry): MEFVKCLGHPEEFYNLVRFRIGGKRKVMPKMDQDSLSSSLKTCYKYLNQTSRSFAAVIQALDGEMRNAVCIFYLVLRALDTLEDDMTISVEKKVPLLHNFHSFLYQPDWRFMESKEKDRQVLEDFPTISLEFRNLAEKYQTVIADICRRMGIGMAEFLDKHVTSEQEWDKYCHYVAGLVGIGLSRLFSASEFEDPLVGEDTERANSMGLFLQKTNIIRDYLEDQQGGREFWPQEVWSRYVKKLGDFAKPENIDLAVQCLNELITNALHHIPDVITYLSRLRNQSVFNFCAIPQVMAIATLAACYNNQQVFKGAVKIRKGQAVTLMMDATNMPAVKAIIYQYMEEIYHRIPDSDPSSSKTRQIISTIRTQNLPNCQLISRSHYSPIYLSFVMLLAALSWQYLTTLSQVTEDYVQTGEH

COS-7 [3] = test: Inhibition of squalene synthase in african green monkey COS7 cells assessed as cholesterol level at 5 uM after 14 to 18 hrs by fluorescence correlation spectroscopy relative to control; set-up: scale not given: the % may be the effect or the level left; conditions: Chlorocebus aethiops
Mus musculus [4] = species on record: Mus musculus; test: Inhibition of CD-28 triggered Ras/MAPK in mouse DWT6.11 cells by immunoblotting analysis
How it was run: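 DWT6.11 cells were pretreated with myriocin (25 µM, 48 h in complete medium, then serum-starved 14–18 h). They were stimulated or not with CD28 monoclonal antibody. The Ras/MAPK pathway was read as ERK phosphorylation by immunoblotting.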

[5] = target: T1, Squalene synthase (Mus musculus); test: Inhibition of squalene synthase in mouse DWT6.11 cells assessed as sphingomyelin level at 5 uM after 14 to 18 hrs by fluorescence correlation spectroscopy relative to control; set-up: scale not given: the % may be the effect or the level left
Jurkat [6] = test: Inhibition of serine palmitoyltransferase in human Jurkat JA16 cells assessed as sphingomyelin level at 5 uM after 14 to 18 hrs by fluorescence correlation spectroscopy relative to control; set-up: scale not given: the % may be the effect or the level left
COS-7 [7] = test: Inhibition of squalene synthase in african green monkey COS7 cells assessed as of cholesterol level at 5 uM after 14 to 18 hrs by fluorescence correlation spectroscopy relative to control; set-up: scale not given: the % may be the effect or the level left; conditions: Chlorocebus aethiops
Jurkat [8] = test: Inhibition of serine palmitoyltransferase in human Jurkat JA16 cells assessed as sphingomyelin level at 25 uM after 14 to 18 hrs by fluorescence correlation spectroscopy relative to control; set-up: scale not given: the % may be the effect or the level left
COS-7 [9] = test: Inhibition of serine palmitoyltransferase in african green monkey COS7 cells assessed as sphingomyelin level at 10 uM after 14 to 18 hrs by fluorescence correlation spectroscopy relative to control; set-up: scale not given: the % may be the effect or the level left; conditions: Chlorocebus aethiops
[10] = target: RAC-alpha serine/threonine-protein kinase (Mus musculus) (UniProt P31750); test: Inhibition of CD-28 triggered Akt phosphorylation in mouse DWT6.11 cells assessed as enzyme phosphorylation at Thr308 by immunoblotting relative to control; conditions: concentration not given here
Chain of RAC-alpha serine/threonine-protein kinase (Mus musculus) (P31750 whole entry): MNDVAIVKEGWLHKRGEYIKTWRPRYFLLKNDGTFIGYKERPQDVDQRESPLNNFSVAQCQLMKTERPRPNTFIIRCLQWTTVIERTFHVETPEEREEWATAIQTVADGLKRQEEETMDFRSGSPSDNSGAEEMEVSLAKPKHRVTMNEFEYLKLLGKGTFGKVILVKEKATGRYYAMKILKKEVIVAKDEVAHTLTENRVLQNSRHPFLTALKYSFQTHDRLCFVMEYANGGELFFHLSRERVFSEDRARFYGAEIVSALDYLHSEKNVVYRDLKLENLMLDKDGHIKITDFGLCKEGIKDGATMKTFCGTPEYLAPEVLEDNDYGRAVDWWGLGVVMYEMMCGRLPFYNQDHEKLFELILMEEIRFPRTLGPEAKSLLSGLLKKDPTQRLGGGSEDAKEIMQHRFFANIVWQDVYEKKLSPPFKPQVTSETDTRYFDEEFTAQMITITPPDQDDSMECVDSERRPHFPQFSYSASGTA
How it was run: (§1)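 DWT6.11 mouse T cells were given 25 µM myriocin for 48 h in complete medium, then serum-starved 14–18 h with 25 µM myriocin, then stimulated with CD28 monoclonal antibody. Akt Thr308 and Ser473 phosphorylation induction was quantified by immunoblotting as % of untreated cells, mean ± s.d., n = 3.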

[11] = target: RAC-alpha serine/threonine-protein kinase (Mus musculus) (UniProt P31750); test: Inhibition of CD-28 triggered Akt phosphorylation in mouse DWT6.11 cells assessed as enzyme phosphorylation at Ser473 by immunoblotting relative to control; conditions: concentration not given here; how it was run: as §1
Mus musculus [12] = species on record: Mus musculus; test: Inhibition of serine palmitoyltransferase in mouse DWT6.11 cells assessed as sphingomyelin level at 25 uM after 14 to 18 hrs by fluorescence correlation spectroscopy relative to control; set-up: scale not given: the % may be the effect or the level left
Mus musculus [13] = species on record: Mus musculus; test: Inhibition of serine palmitoyltransferase in mouse DWT6.11 cells assessed as cholesterol level at 25 uM after 14 to 18 hrs by fluorescence correlation spectroscopy relative to control; set-up: scale not given: the % may be the effect or the level left
[14] = target: T2, Squalene synthase (Homo sapiens); test: Inhibition of squalene synthase in human Jurkat JA16 cells assessed as cholesterol level at 25 uM after 14 to 18 hrs by fluorescence correlation spectroscopy relative to control; set-up: scale not given: the % may be the effect or the level left
COS-7 [15] = test: Inhibition of serine palmitoyltransferase in african green monkey COS7 cells assessed as cholesterol level at 10 uM after 14 to 18 hrs by fluorescence correlation spectroscopy relative to control; set-up: scale not given: the % may be the effect or the level left; conditions: Chlorocebus aethiops
Jurkat [16] = test: Inhibition of serine palmitoyltransferase in human Jurkat JA16 cells assessed as lateral diffusion of the outer membrane leaflet-linked FL-PE nanodomain at 25 uM after 14 to 18 hrs by fluorescence correlation spectroscopy

Activity [1] [%] | Activity [2] [%] | Activity [5] [%] | SMILES | Activity (COS-7 [3]) [%] | inhibition (Mus musculus [4]) | Activity (Jurkat [6]) [%] | Activity (COS-7 [7]) [%] | Activity (Jurkat [8]) [%] | Activity (COS-7 [9]) [%] | inhibition [10] [%] | inhibition [11] [%] | Activity (Mus musculus [12]) [%] | Activity (Mus musculus [13]) [%] | Activity [14] [%] | Activity (COS-7 [15]) [%] | Activity (Jurkat [16])
64 | 81 | 103 | C=C(CC[C@]12O[C@H](C(=O)O)[C@@](O)(C(=O)O)[C@](C(=O)O)(O1)[C@H](OC(=O)/C=C/[C@@H](C)C[C@@H](C)CC)[C@H]2O)[C@@H](OC(C)=O)[C@H](C)Cc1ccccc1 | 73 | inactive | 97 | 90 | – | – | – | – | – | – | – | – | –
– | – | – | CCCCCCC(=O)CCCCCC/C=C/C[C@@H](O)[C@H](O)[C@@](N)(CO)C(=O)O | – | inactive | – | – | 28 | 30 | 50.8 | 51.2 | 24 | 98 | 97 | 92 | 0.9 ms and 0.8 um2/s
